# How the values were obtained:
# Staphylococcus aureus [1] = test: Antibacterial activity against clinical isolates of Staphylococcus aureus DM4001R after 24 hrs by […]; assay type: functional
# Staphylococcus aureus [2] = test: Antibacterial activity against clinical isolates of methicillin-resistant Staphylococcus aureus DM9808R after 24 hrs by […]; assay type: functional
# Staphylococcus aureus [3] = test: Antibacterial activity against clinical isolates of methicillin-resistant Staphylococcus aureus DM21455 after 24 hrs by […]; assay type: functional; details: DM21455, 24 h
# Bacillus cereus = test: Antibacterial activity against clinical isolates of Bacillus cereus ATCC 11778 after 24 hrs by […]; assay type: functional; details: ATCC 11778, 24 h
# [4] = Hemolytic activity against New Zealand white rabbit RBC after 1 hr by microplate reader analysis; assay type: ADME, cell-based, Oryctolagus cuniculus, Erythrocyte; details: rabbit red blood cells
# Summary of the method: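 Rabbit RBCs spun from serum at 3,000 rpm for 10 min and washed twice in PBS. Mixed with compound in DMF at 4% v/v RBCs, 1 h at 37 °C. After centrifugation, hemoglobin in the supernatant read at 576 nm. 2% Triton X-100 was the positive control and 1% DMF the negative control.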
# [5] = Selectivity index, ratio of HC50 for hemolytic activity against New Zealand white rabbit RBC to MIC for clinical isolates of Staphylococcus aureus DM4001
# Staphylococcus aureus [6] = test: Induction of membrane permeabilization in clinical isolates of Staphylococcus aureus DM4001 at MIC by SYTOX green uptake assay; assay type: functional
# Summary of the method: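 Exponential-phase cells washed twice in 20 mM PBS pH 7 and adjusted to OD620 0.09. Given 3 µM SYTOX Green and kept in the dark until fluorescence was stable, then compound added. Fluorescence followed in a stirred cuvette at ex 504/em 523 nm. Melittin 10 µg/mL was the positive control. Run at least twice; one run reported.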
# Staphylococcus aureus [7] = test: Induction of membrane permeabilization in clinical isolates of Staphylococcus aureus DM4001 assessed as ATP leakage at MIC incubated for 10 mins by firefly luciferase based luminometry analysis; assay type: functional
# Summary of the method: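 Exponential-phase cells washed twice in 20 mM PBS pH 7 and set to OD620 0.3. Exposed 10 min at 37 °C, then spun at 4000 rpm for 5 min. Supernatant mixed with luciferase reagent (1 mM DTT, 0.5 mM D-luciferin, 1.25 µg/mL firefly luciferase). Luminescence read over 30 cycles.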
# Staphylococcus aureus [8] = test: Bactericidal activity against clinical isolates of Staphylococcus aureus DM4001 assessed as log reduction in viability at 4 times MIC measured over 30 mins by time kill kinetic study; assay type: functional
# Summary of the method: (§1)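 Cells from colonies on an 18–22 h TSA plate, suspended in 0.31 mM phosphate buffer pH 7.2 at 10^5–10^6 CFU/mL. Dosed at 1×, 2× and 4× MIC at 35 °C. Aliquots taken at 10 min, 30 min, 1 h, 2 h and 5 h, diluted ten-fold serially, spread on MHA and counted after 48–72 h at 35 °C. Detection limit 100 CFU/mL. Bactericidal means a 3-log drop versus untreated control.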
# Staphylococcus aureus [9] = test: Bactericidal activity against clinical isolates of Staphylococcus aureus DM4001 assessed as log reduction in viability at 2 times MIC measured over 300 mins by time kill kinetic study; assay type: functional
# Summary of the method: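 Colonies from 18–22 h TSA plates suspended in 0.31 mM phosphate buffer pH 7.2 at 10^5–10^6 CFU/mL. Treated at 1×, 2× and 4× MIC at 35 °C, sampled at 10 min, 30 min, 1 h, 2 h and 5 h. Ten-fold dilutions spread on MHA, 35 °C for 48–72 h, colonies counted. Detection limit 100 CFU/mL; bactericidal means 3-log drop versus untreated.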
# [10] = Cytotoxicity in human corneal fibroblasts assessed as cell viability at 0.5 times MIC incubated for 4 hrs by luminescent cell viability assay relative to control; parameters: species or system Corneal fibroblast; details: read-out: Activity
# Summary of the method: (§2)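 Cells plated at 10,000 per well and exposed 4 h in 100 µL. Plate equilibrated to 22 °C for 30 min, then read with CellTiter-Glo luminescence. 1% Triton X-100 set minimal viability and 0.5% DMF served as negative control. Viability computed relative to these controls.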
# [11] = Cytotoxicity in human corneal fibroblasts assessed as cell viability at MIC incubated for 4 hrs by luminescent cell viability assay relative to control; parameters: species or system Corneal fibroblast; details: read-out: Activity; summary of the method: as §2
# [12] = Cytotoxicity in human corneal fibroblasts assessed as cell viability at 2 times MIC incubated for 4 hrs by luminescent cell viability assay relative to control; parameters: species or system Corneal fibroblast; details: read-out: Activity; summary of the method: as §2
# [13] = Cytotoxicity in human corneal fibroblasts assessed as cell viability at 4 times MIC incubated for 4 hrs by luminescent cell viability assay relative to control; parameters: species or system Corneal fibroblast; details: read-out: Activity; summary of the method: as §2
# [14] = Cytotoxicity in human corneal fibroblasts at 0.5 times MIC incubated for 4 hrs by LDH release assay relative to control; details: corneal fibroblast
# [15] = Cytotoxicity in human corneal fibroblasts at MIC incubated for 4 hrs by LDH release assay relative to control; details: corneal fibroblast
# [16] = Cytotoxicity in human corneal fibroblasts at 2 times MIC incubated for 4 hrs by LDH release assay relative to control; details: corneal fibroblast
# [17] = Cytotoxicity in human corneal fibroblasts at 4 times MIC incubated for 4 hrs by LDH release assay relative to control; details: corneal fibroblast
# Staphylococcus aureus [18] = test: Bactericidal activity against clinical isolates of Staphylococcus aureus DM4001 at 4 times MIC measured over 30 mins by time kill kinetic study; assay type: functional; summary of the method: as §1
# Staphylococcus aureus [19] = test: Bactericidal activity against clinical isolates of Staphylococcus aureus DM4001 at 2 times MIC measured over 300 mins by time kill kinetic study; assay type: functional; summary of the method: as §1
# [20] = Membrane permeabilization activity assessed as release of calcein from DOPE/DOPG liposomes at lipid:compound ratio of 8 incubated for 30 mins by fluorescence assay; assay type: ADME; details: 0.5 h
# Summary of the method: (§3)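 Freeze-thawed, extruded, then gel-filtered. Final lipid 50 µM with compound added from DMF (<0.2%). Fluorescence at ex 490/em 520 nm over 30 min; 0.1% Triton X-100 defined 100% lysis.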
# [21] = Membrane permeabilization activity assessed as release of calcein from DOPE/DOPG liposomes at lipid:compound ratio of 16 incubated for 30 mins by fluorescence assay; assay type: ADME; details: 0.5 h; summary of the method: as §3
structure (smiles),measurement,setting,value
COc1c(OCCCCN)cc2oc3cc(OCCCCN)c(CC=C(C)C)c(O)c3c(=O)c2c1CC=C(C)C,MIC,Staphylococcus aureus [1],1.56 µg/mL
same,MIC,Staphylococcus aureus [2],3.12 µg/mL
same,MIC,Staphylococcus aureus [3],1.56 µg/mL
same,MIC,Bacillus cereus,3.12 µg/mL
same,HC50 at 1 h,[4],80.2 µg/mL
same,Selectivity ratio,[5],51.4
same,Activity,Staphylococcus aureus [6],1497 cps
same,Activity,Staphylococcus aureus [7],210 nM
same,LCK,Staphylococcus aureus [8],3
same,LCK,Staphylococcus aureus [9],3
same,"viability at 4 h, 0.5 times MIC",[10],98.5%
same,"viability at 4 h, 1 times MIC",[11],91.7%
same,"viability at 4 h, 2 times MIC",[12],90.7%
same,"viability at 4 h, 4 times MIC",[13],90.3%
same,Activity,[14],-0.7%
same,Activity,[15],-1%
same,Activity,[16],-0.5%
same,Activity,[17],0.9%
same,Activity,Staphylococcus aureus [18],99.9%
same,Activity,Staphylococcus aureus [19],99.9%
CCN(CC)CCCCOc1cc2oc3cc(OCCCCN(CC)CC)c(OC)c(CCC(C)C)c3c(=O)c2c(O)c1CCC(C)C,MIC,Staphylococcus aureus [1],3.12 µg/mL
same,MIC,Staphylococcus aureus [2],12.5 µg/mL
same,MIC,Staphylococcus aureus [3],25 µg/mL
same,MIC,Bacillus cereus,25 µg/mL
same,HC50 at 1 h,[4],48.6 µg/mL
same,Selectivity ratio,[5],15.6
same,Activity,[20],58.6%
same,Activity,[21],20.1%

# From ChEMBL document CHEMBL3751813, “Nonpeptidic Amphiphilic Xanthone Derivatives: Structure-Activity Relationship and Membrane-Targeting Properties” (J Med Chem, 2016)
